Experimental data taken from ChEMBL document CHEMBL1949572, “Assessment of antiplatelet activity of 2-aminopyrimidines” (2012).

How the values were obtained:
[1] = Antiplatelet activity in human whole blood assessed as inhibition of ADP-induced platelet aggregation at 10 ug/ml treated for 2 mins before ADP challenge measured after 6 mins by whole blood aggregometer; format: functional
Summary of the method: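 Whole blood diluted 1:1 with pre-warmed PBS (pH 7.4) at 37 °C. Stirred at 1000 rpm until baseline reached. Test sample or control added with 2 min incubation, then ADP (10 µM final) to start aggregation. Impedance (ohms) followed for 6 min, taken from lowest point to end of interval. Blood used within 4 h of collection; controls run between samples; three runs per assay.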

[2] = Ratio of compound to aspirin for human whole blood; format: functional, Platelet

SMILES | inhibition at 10 µg/mL [1] [%] | Ratio [2]
COc1cccc(-c2cc(-c3ccc(OC)cc3O)nc(N)n2)c1 | 51.2 | –
COc1ccc(-c2cc(-c3cccc(Cl)c3)nc(N)n2)c(O)c1 | 65.8 | –
COc1ccc(-c2cc(-c3ccc(Cl)cc3)nc(N)n2)c(O)c1 | 8.42 | –
COc1ccc(-c2cc(-c3cccc(C)c3)nc(N)n2)c(O)c1 | 23.1 | –
COc1ccc(-c2cc(-c3ccccc3)nc(N)n2)c(O)c1 | 42.7 | –
COc1ccc(-c2cc(-c3cc(OC)ccc3O)nc(N)n2)cc1 | 64.3 | –
COc1ccc(O)c(-c2cc(-c3cccc(Cl)c3)nc(N)n2)c1 | 66.8 | –
COc1ccc(-c2cc(-c3ccc(Cl)cc3Cl)nc(N)n2)c(O)c1 | 77.5 | 2
COc1ccc(-c2cc(-c3ccc(C)cc3)nc(N)n2)c(O)c1 | 62.8 | –
COc1ccc(O)c(-c2cc(-c3ccccc3Cl)nc(N)n2)c1 | 55.1 | –
COc1ccc(-c2cc(-c3ccc([N+](=O)[O-])cc3)nc(N)n2)c(O)c1 | 58.5 | –
COc1ccc(-c2cc(-c3ccc(F)cc3)nc(N)n2)c(O)c1 | 64 | –
CCOc1ccc(O)c(-c2cc(-c3ccccc3)nc(N)n2)c1 | 39.9 | –
COc1ccc(O)c(-c2cc(-c3ccc(F)cc3)nc(N)n2)c1 | 8.79 | –
CC(=O)Oc1ccccc1C(=O)O [ASPIRIN] | 37.5 | –
COc1ccc(O)c(-c2cc(-c3ccco3)nc(N)n2)c1 | 1.46 | –
